# Compound activity (PubChem)
# Rows were chosen to be rich in hits. Some 3.5% of all compounds tested hit in one or more screens of this group.
# RGS4 inh – inhibitors of human RGS4 | P49798 | HEK293 M3R/RGS4 inducible, Fluo-4 calcium flux; stronger effect = higher value; triggered by carbachol at its EC20 | B-score at 10 µM | 310,000 compounds, 0.45% hits;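 active means B-score, a plate-corrected calcium signal, over three deviations above library mean, with baseline fluorescence within five deviations of library mean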;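 further: RGS4 expression induced by doxycycline in cells with stable M3 receptor; B-score is computed from the integrated fluorescence ratio over baseline after carbachol; higher B-score means a larger calcium signal and so more RGS4 inhibition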
# Target sequence (P49798 whole entry, looked up): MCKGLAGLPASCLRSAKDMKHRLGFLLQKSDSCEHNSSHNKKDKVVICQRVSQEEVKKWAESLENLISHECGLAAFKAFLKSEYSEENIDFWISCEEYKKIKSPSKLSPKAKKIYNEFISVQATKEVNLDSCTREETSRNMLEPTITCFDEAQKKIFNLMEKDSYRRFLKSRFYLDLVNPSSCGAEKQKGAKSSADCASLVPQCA
# MrgX1 antag – human MrgX1 receptor antagonism, primary screen | MRGX1-HEK293 calcium flux, Fluo-4, BAM8-22 antagonism; stronger effect = lower value | B-score at 10 µM | 310,000 compounds, 1.3% hits | AID 588676;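 active means calcium-response B-score plate-corrected more than 3 library SD below zero, starting fluorescence within 5 deviations, no agonist response on first addition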;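 further: peak minus trough fluorescence over baseline after final BAM8-22 challenge near maximal dose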
# Target sequence (Q96LB2 whole entry, looked up): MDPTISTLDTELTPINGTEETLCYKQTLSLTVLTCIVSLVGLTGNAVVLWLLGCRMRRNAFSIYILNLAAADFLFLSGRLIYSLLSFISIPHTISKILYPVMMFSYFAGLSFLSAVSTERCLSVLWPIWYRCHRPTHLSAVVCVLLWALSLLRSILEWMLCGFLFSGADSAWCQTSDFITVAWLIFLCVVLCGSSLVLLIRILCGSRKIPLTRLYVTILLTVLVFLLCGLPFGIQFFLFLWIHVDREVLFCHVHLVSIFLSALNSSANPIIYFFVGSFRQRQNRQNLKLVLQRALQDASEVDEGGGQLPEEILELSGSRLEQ
# MrgX1 PAM – human MrgX1 positive allosteric modulation, primary screen; B-score at 10 µM; Q96LB2; MrgX1-HEK293, Fluo-4 calcium flux, FDSS; stronger effect = higher value; 310,000 compounds, 0.63% hits;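 active means plate-corrected calcium response at least 3 library SD above typical, normal starting fluorescence, not activating the receptor alone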;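 further: compound read alongside a low EC10 to EC30 dose of BAM8-22 agonist; peak minus trough fluorescence over baseline measured at the second addition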
# RGS4 pot – RGS4 potentiation or activation; HEK293 M3R/inducible RGS4, carbachol calcium flux Fluo4; stronger effect = lower value; B-score at 10 µM; 310,000 compounds, 0.92% hits; AID 463111;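 active means B-score of the integrated calcium signal more than 4 SD below the library mean, with starting fluorescence not abnormally high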;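 further: negative B-score means reduced calcium response which marks RGS4 activation or potentiation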
#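 Reagent: ECmax carbachol challenge; Test system: M3R-expressing HEK293 line, RGS4 induced by doxycycline; Schedule: overnight RGS4 induction, 30 min dye load 37 °C, 20 min compound RT; Detection: calcium dye Fluo4 fluorescence; Read-out: Agonist-evoked peak-minus-minimum fluorescence over baseline, integrated ratio, B score.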
# MrgX1 ag – activates human MrgX1 receptor signaling; MrgX1-HEK293 cells, Fluo-4 calcium fluorescence, agonist mode; stronger effect = higher value; B-score at 10 µM; AID 588627; Q96LB2; 310,000 compounds, 0.44% hits;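 active means calcium response B-score plate-corrected fluorescence ratio at least 3 library SD, with starting fluorescence B-score inside 5 SD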
#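 Assay system: stable human MrgX1 HEK293 cell line. Quantity: 15,000 cells per well. Schedule: cells plated overnight, dye loaded 0.5 h 37 °C, 0.5 h room temperature. Detection: Fluo-4 NW calcium-flux fluorescence, kinetic read. Read-out basis: peak-minus-minimum fluorescence over baseline, converted to B scores. Control set: positive and negative control wells on each plate.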
# MrgX1 ag reconf – reconfirmed activator of human MrgX1 receptor signaling | shares compounds with MrgX1 ag | 600 compounds, 78% hits | MrgX1-HEK293, Fluo-4 calcium fluorescence, FDSS | activation, % at 10 µM;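 active means calcium signal rise, corrected for plate position, at least 3 library SD high, with starting brightness within 5 such deviations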
# HEK293 Ca flux – activity in parental HEK293 cells lacking MrgX1 | shares compounds with MrgX1 antag | Fluo-4 calcium fluorescence, FDSS | fluorescence ratio F(max-min)/F0 at 10 µM | 4,000 compounds, 2% hits | AID 624111;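 active means duplicate-averaged calcium fluorescence ratio at least three times the standard deviation of buffer wells, a nonspecific response in parental cells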
# HEK293 Ca counter – activity in parental HEK293 cells without MrgX1 | parental HEK293 calcium flux, Fluo-4 fluorescence ratio; stronger effect = higher value | 4,000 compounds, 0.4% hits | shares compounds with MrgX1 antag | fluorescence ratio F(max-min)/F0 at 10 µM;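 active means calcium fluorescence ratio, averaged over duplicates, at least 3 SD of the buffer-well ratio, meaning a nonspecific response in receptor-free cells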;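 further: untransfected parental HEK293 lacking MrgX1 used as counterscreen for MrgX1 allosteric activators; fluorescence change taken during the second addition on a kinetic imager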
# HEK293 Ca cntr2 – counter-screen for MrgX1 activators: effect in parental HEK293 cells | shares compounds with MrgX1 antag | Fluo-4 calcium fluorescence (FDSS); stronger effect = higher value | AID 624115 | fluorescence ratio F(max-min)/F0 at 10 µM | 4,000 compounds, 8.7% hits;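 active means calcium fluorescence ratio at least three times the spread of buffer wells, meaning a non-specific response in parental cells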
# * = called active by the depositor; i = inactive; nt = no result given.
SMILES,RGS4 inh,MrgX1 antag,MrgX1 PAM,RGS4 pot,MrgX1 ag,MrgX1 ag reconf,HEK293 Ca flux,HEK293 Ca counter,HEK293 Ca cntr2
CCOC(=O)c1c(NC(=O)Cn2cnc([N+](=O)[O-])n2)sc2c1CCC(C)C2 (stereo not drawn),i,i,i,i,i,nt,nt,nt,nt
Cc1ccccc1CN1CCN(S(=O)(=O)c2ccc(F)cc2)CC1,i,i,i,i,i,nt,nt,nt,nt
O=C(Nc1ccc(N2CCN(C(=O)c3cccs3)CC2)cc1)c1ccc(F)cc1,i,i,i,i,i,nt,nt,nt,nt
Cc1ccc(-n2c(CCC(=O)O)ccc2-c2cccs2)cc1,i,i,i,i,33*,149%*,i,i,i
Cc1cc(C)cc(NC(=O)Nc2ccc(N3CCCCC3)cc2)c1,i,i,i,i,30*,i,i,i,i
CC(=O)c1cc(-c2ccc(F)cc2)n(CCC(=O)Nc2cccc(C)n2)c1C,i,i,i,i,i,nt,nt,nt,nt
CCOC(=O)C(=O)Nc1ncc(Cl)s1,i,i,i,i,i,nt,nt,nt,nt
N#CC1(Nc2ccccc2)C(=O)Nc2ccccc21 (stereo not drawn),i,i,i,i,37*,137%*,i,i,i
CCN(c1ccccc1C(=O)O)S(=O)(=O)c1cccc2nsnc12,i,i,i,i,i,nt,nt,nt,nt
CC(C)C(=O)Nc1ncc(Cc2ccc(Cl)cc2)s1,i,i,i,i,i,nt,nt,nt,nt
O=C1COc2ccc(C(=O)CSc3nnc(Cc4cccs4)n3-c3ccccc3)cc2N1,i,i,i,i,27*,175%*,i,i,i
COC(=O)Nc1nn(-c2ccc(OC)cc2)c(=O)c(C#N)c1C,i,i,i,i,i,nt,nt,nt,nt
C=CCNC(=O)CN1C(=O)C2C3c4ccccc4C(c4ccccc43)C2C1=O (stereo not drawn),i,i,i,i,i,nt,nt,nt,nt
Cc1nn(-c2ccc(F)cc2)c(Cl)c1C(=O)N(C)CC(=O)Nc1cccc(F)c1,i,i,i,i,i,nt,nt,nt,nt
CN(C)c1cccc(C(=O)NNC(=O)NC2CCCCC2)c1,i,i,i,i,i,nt,nt,nt,nt
CN(C)C(/C=C/Nc1ccc(F)cc1)=C(C#N)C#N,i,i,i,i,i,nt,nt,nt,nt
CCCOc1ccc(CSC(=N)N)cc1C(=O)OC,i,i,i,i,i,nt,nt,nt,nt
COc1cc(/C=C2\SC(=S)N(NS(=O)(=O)c3ccccc3)C2=O)ccc1O,i,i,i,i,87*,375%*,i,i,99*
CCOC(=O)Cc1csc(NC(=O)c2ccc(Cl)s2)n1,i,i,i,i,31*,112%*,i,i,i
COc1ccc2c(c1)cc1n2CCN=C1N,i,i,i,i,31*,138%*,i,i,i
O=c1c2ccccc2sn1-c1ccc(S(=O)(=O)N2CCCC2)cc1,i,i,i,i,i,nt,nt,nt,nt
O=C(Nc1ccnn1C1CCN(Cc2cc3ccccc3[nH]2)CC1)C1CCOC1 (stereo not drawn),i,i,i,i,29*,339%*,i,i,73*
Cc1ccc(Sc2cc(C)nc(-c3ccccn3)n2)cc1,i,i,i,i,31*,210%*,i,i,i
COCCCNC(=O)C(C)N1c2cccc3cccc(c23)S1(=O)=O (stereo not drawn),i,i,i,i,i,nt,nt,nt,nt
Cc1ccc(CNC(=O)c2ccc(Cl)c(S(N)(=O)=O)c2)n1C,i,i,i,i,71*,283%*,i,i,i
SMILES,RGS4 inh,MrgX1 antag,MrgX1 PAM,RGS4 pot,MrgX1 ag,MrgX1 ag reconf,HEK293 Ca flux,HEK293 Ca counter,HEK293 Ca cntr2
CCOC(=O)C1=C(CN2CCC(C)CC2)NC(=O)NC1c1ccc(Cl)cc1 (stereo not drawn),i,i,i,i,39*,195%*,i,i,i
COc1ccc(-c2nnc(SCC(=O)c3ccc(C)o3)o2)cc1,i,nt,nt,i,nt,nt,nt,nt,nt
COc1ccc2c(c1OC)C(=O)N(c1cccc(NC(C)=O)c1)C2,i,i,i,i,27*,119%*,i,i,i
C[N+](C)(C)CCOC(N)=O,nt,i,i,nt,118*,547%*,i,i,112*
N#Cc1ccc(-c2cccnc2)nc1SCC(=O)c1ccccc1,i,i,i,i,30*,197%*,i,i,i
CC[C@@H](C(=O)[C@@H](C)[C@@H](O)[C@H](C)CCc1ccc(C)c(O)c1C(=O)O)[C@H]1O[C@](CC)([C@H]2CC[C@](O)(CC)[C@H](C)O2)C[C@@H]1C,i,i,i,i,147*,909%*,i,i,198*
CCN(CC)c1nc(Nc2ccc([N+](=O)[O-])cc2)nc(N(CC)CC)n1,i,i,i,i,i,nt,nt,nt,nt
O=C(CSc1nnc(NC(=O)C2CCC2)s1)NC1CC1,i,i,i,i,40*,i,i,i,i
NC(=Nc1ccc(Br)cc1)c1ccccc1,i,i,i,i,78*,289%*,i,i,48*
NC(=O)C1CCN(C2=C(NS(=O)(=O)c3ccccc3)C(=O)c3ccccc3C2=O)CC1,i,i,i,i,i,nt,nt,nt,nt
COC(=O)c1c(Cl)c2n3ccccc3c(C)c(-c3ccccc3)c-2c1C(=O)OC,i,i,i,i,27*,i,i,i,i
O=C(CCC(=O)N1CCN(c2ccc(O)cc2)CC1)c1ccc(Br)cc1,i,i,i,i,i,nt,nt,nt,nt
O=C(c1ccco1)[C@@H]1[C@@H]2C(=O)N(c3ccccc3)C(=O)[C@@H]2C2c3ccccc3C=CN21 (stereo partly drawn),i,i,i,i,i,nt,nt,nt,nt
Cc1ccccc1-n1sc2cc(F)ccc2c1=O,nt,i,i,nt,40*,303%*,i,i,66*
Cc1ccc(-c2csc3ncn(CC(=O)N4CCOCC4)c(=O)c23)cc1C,i,i,i,i,32*,135%*,i,i,i
